Common to all, as to assay type: functional
The subject of assay [1] is Rattus norvegicus. The assay can be described thus: Percent change in volume of foot edema of test compound to that of positive control was determined at a dose of 31.6 mg/kg in rat; -26/-81.
For assay [2], the system named is Rattus norvegicus. The assay is described as follows: Percent change in volume of foot edema of test compound to that of positive control was determined at a dose of 31.6 mg/kg in rat; -26/-74.
In assay [3] the test system is Rattus norvegicus. The assay is described as follows: Percent change in volume of foot edema of test compound to that of positive control was determined at a dose of 31.6 mg/kg in rat.
Assay [4] concerns Rattus norvegicus. The assay can be described thus: Percent change in volume of foot edema of test compound to that of positive control was determined at a dose of 10 mg/kg in rat.
For assay [5], the species on record is Cavia porcellus. The assay is described as follows: Dose that protects 50% of guinea pig from collapse was determined in guinea pig anaphylaxis assay. The conditions noted are these: read-out: PD50. A digest of the protocol:
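Guinea pigs dosed by gavage (10 mL/kg) with compound in 0.5% Tween 80/water; reference theophylline 100 mg/kg po. At 1–24 h, exposed in chamber to aerosolized 1% (w/v) egg albumin at 10 L air/min for up to 5 min; protected if no collapse within 5 min. PD50 by Litchfield and Wilcoxon.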

Assay [6] relates to Rattus norvegicus. The assay can be described thus: Percent change in volume of foot edema of test compound to that of positive control was determined at a dose of 10 mg/kg in rat; -67/-72.
In assay [7] the test system is Rattus norvegicus. The assay is described as follows: Percent change in volume of foot edema of test compound to that of positive control was determined at a dose of 3.16 mg/kg in rat; -52/-79.
Assay [8] relates to Rattus norvegicus. The assay can be described thus: Percent change in volume of foot edema of test compound to that of positive control was determined at a dose of 31.6 mg/kg in rat; -90/-79.
Assay [9] deals with Rattus norvegicus. The assay can be described thus: Percent change in volume of foot edema of test compound to that of positive control was determined at a dose of 10 mg/kg in rat; -70/-88.
Assay [10] relates to Rattus norvegicus. The assay is described as follows: Oral Antiallergic activity in the passive foot anaphylaxis (PFA) assay of various amines at the dose of 3.16 mg/kg; -42/-78.
Assay [11] has as its system Rattus norvegicus. The assay is described as follows: Percent change in volume of foot edema of test compound to that of positive control was determined at a dose of 31.6 mg/kg in rat; -91/-83.
In assay [12] the test system is Rattus norvegicus. The assay can be described thus: Percent change in volume of foot edema of test compound to that of positive control was determined at a dose of 10 mg/kg in rat; -72/-83.
In assay [13] the test system is Rattus norvegicus. The assay is described as follows: Percent change in volume of foot edema of test compound to that of positive control was determined at a dose of 3.16 mg/kg in rat; -32/-93.
Assay [14] has as its system Rattus norvegicus. The assay can be described thus: Percent change in volume of foot edema of test compound to that of positive control was determined at a dose of 31.6 mg/kg in rat; -88/-83.
The subject of assay [15] is Rattus norvegicus. The assay is described as follows: Percent change in volume of foot edema of test compound to that of positive control was determined at a dose of 31.6 mg/kg in rat; -24/-58.
Assay [16] has as its system Rattus norvegicus. The assay can be described thus: Percent change in volume of foot edema of test compound to that of positive control was determined at a dose of 10 mg/kg in rat; -39/-78.
In assay [17] the test system is Rattus norvegicus. The assay is described as follows: Percent change in volume of foot edema of test compound to that of positive control was determined at a dose of 31.6 mg/kg in rat; -70/-84.
Assay [18] deals with Rattus norvegicus. The assay is described as follows: Percent change in volume of foot edema of test compound to that of positive control was determined at a dose of 10 mg/kg in rat; -50/-62.
Assay [19] relates to Rattus norvegicus. The assay can be described thus: Percent change in volume of foot edema of test compound to that of positive control was determined at a dose of 3.16 mg/kg in rat; +22/-62.
Assay [20] has as its system Rattus norvegicus. The assay is described as follows: Percent change in volume of foot edema of test compound to that of positive control was determined at a dose of 31.6 mg/kg in rat; […]/-78.
The subject of assay [21] is Rattus norvegicus. The assay can be described thus: Percent change in volume of foot edema of test compound to that of positive control was determined at a dose of 10 mg/kg in rat; -25/-44.
For assay [22], the system named is Rattus norvegicus. The assay can be described thus: Percent change in volume of foot edema of test compound to that of positive control was determined at a dose of 31.6 mg/kg in rat; -49/-44.
For assay [23], the system named is Rattus norvegicus. The assay can be described thus: Percent change in volume of foot edema of test compound to that of positive control was determined at a dose of 10 mg/kg in rat; -5/-59.
For assay [24], the system named is Rattus norvegicus. The assay can be described thus: Percent change in volume of foot edema of test compound to that of positive control was determined at a dose of 31.6 mg/kg in rat; -54/-67.
The test system of assay [25] is Rattus norvegicus. The assay is described as follows: Percent change in volume of foot edema of test compound to that of positive control was determined at a dose of 10 mg/kg in rat; -41/-59.
Assay [26] deals with Rattus norvegicus. The assay can be described thus: Percent change in volume of foot edema of test compound to that of positive control was determined at a dose of 31.6 mg/kg in rat; -74/-67.
For assay [27], the system named is Rattus norvegicus. The assay is described as follows: Percent change in volume of foot edema of test compound to that of positive control was determined at a dose of 31.6 mg/kg in rat; -29/-47.
In assay [28] the test system is Rattus norvegicus. The assay can be described thus: Percent change in volume of foot edema of test compound to that of positive control was determined at a dose of 10 mg/kg in rat; -43/-81.
In assay [29] the test system is Rattus norvegicus. The assay is described as follows: Percent change in volume of foot edema of test compound to that of positive control was determined at a dose of 31.6 mg/kg in rat; -73/-65.

The structures appear in SMILES notation.

`O=C(O)C(=O)O.OC(CCN1CCCCC1)COc1ccccc1` (stereo unspecified): the PFA in assay [1] is listed as -26.
Turning to `COc1cc(N2CCN(CCC(O)COc3ccccc3)CC2)cc(OC)c1OC.O=C(O)C(=O)O` (stereo unspecified), in [2], the PFA is recorded as -26.
For `Cl.Cl.O=[N+]([O-])c1ccc(OCC(O)CCN2CCN(c3ccccc3)CC2)cc1` (stereo unspecified), the PFA in assay [3] was -92; in assay [4], -28.
As for `Cl.Cl.OC(CCN1CCN(c2ccccn2)CC1)COc1ccc(F)cc1` (stereo unspecified), the ED50 in assay [5] came out at 13.9 mg/kg. Besides, the PFA is -67 in [6], -52 in [7] and -90 in assay [8].
For the molecule `COc1ccc(N2CCN(CCC(O)COc3ccc(F)cc3)CC2)cc1.Cl` (stereo unspecified), the ED50 in assay [5] is above 178 mg/kg. In addition, the PFA is -70 in assay [9], -42 in [10] and -91 in [11].
Regarding `Cl.OC(CCN1CCN(c2ccc(F)cc2)CC1)COc1ccc(F)cc1` (stereo unspecified), in assay [5], the ED50 is 3.06 mg/kg. For the same molecule, the PFA was -72 in [12], -32 in [13] and -88 in assay [14].
As to `CN1CCN(CCC(O)COc2ccccc2)CC1.O=C(O)/C=C\C(=O)O` (stereo unspecified), the PFA in assay [15] is reported as -24.
As to `O=C(O)/C=C\C(=O)O.O=C(O)/C=C\C(=O)O.OC(CCN1CCN(c2ccccn2)CC1)COc1ccccc1` (stereo unspecified), the PFA in assay [16] is reported as -39; in assay [17], -70.
On to `Cc1cc(Cl)ccc1OCC(O)CCN1CCN(c2ccccc2)CC1.Cl.Cl` (stereo unspecified), for which the PFA was -50 in assay [18], 22 in assay [19] and -69 in assay [20].
Regarding `Cl.Cl.OC(CCN1CCN(c2ccccc2)CC1)COc1ccc(Cl)c(Cl)c1` (stereo unspecified), the values for the PFA in [21] and in assay [22] were -25 and -49, respectively.
For `Cl.Cl.OC(CCN1CCN(c2ccc(Cl)cc2)CC1)COc1ccc(Cl)cc1` (stereo unspecified), the values for the PFA in [23] and in assay [24] were -5 and -54, respectively.
Turning to `Cc1cc(OCC(O)CCN2CCN(c3ccc(F)cc3)CC2)ccc1Cl.Cl.Cl` (stereo unspecified), the values for the PFA in [25] and in assay [26] were -41 and -74, respectively.
In [27], `OC(CCN1CCC(c2ccccc2)CC1)COc1ccccc1` (stereo unspecified) came in with a PFA of -29.
As to `OC(CCN1CCN(c2ccccc2)CC1)COc1ccc(F)cc1` (stereo unspecified), the results for the PFA in assay [28] and in assay [29] were -43 and -73, respectively.
